From the M2OR odorant receptor database

Molecular target: UniProt E9PXN3
Conditions: stereoisomer not certain
How it was run: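 Each entry records the cell line, G-protein, co-transfected protein and tags used. Methods varied with the source, often transient luciferase assays in mammalian cell lines. A receptor–molecule pair is called responsive (active) if the original authors judged its signal statistically different from baseline and non-responsive (inactive) otherwise.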

Chain of UniProt E9PXN3 (E9PXN3 as listed by the source): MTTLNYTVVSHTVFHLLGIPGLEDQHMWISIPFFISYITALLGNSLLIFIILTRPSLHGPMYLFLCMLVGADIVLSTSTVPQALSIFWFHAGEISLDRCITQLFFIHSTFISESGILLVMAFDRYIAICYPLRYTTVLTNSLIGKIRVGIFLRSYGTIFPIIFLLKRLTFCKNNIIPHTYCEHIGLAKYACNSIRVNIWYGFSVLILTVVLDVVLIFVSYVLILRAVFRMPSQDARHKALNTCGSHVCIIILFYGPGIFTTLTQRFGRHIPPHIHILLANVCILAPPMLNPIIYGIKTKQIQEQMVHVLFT

Structure (SMILES): O=C(O)CCCCCCCBr
- odorant receptor agonist call: inactive
